Results on 28 molecules are retold here after ChEMBL document CHEMBL4837219, “Chemical modification of NSC12 leads to a specific FGF-trap with antitumor activity in multiple myeloma” (Eur J Med Chem, 2021).

In data set [1] the test system is KMS-11. Put plainly: Trapping activity at FGF in human KMS-11 cells assessed as inhibition of FGFR3 phosphorylation at 6 uM measured after 6 hrs by western blot analysis. The data set is classed as cell-based. The method, boiled down: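 KMS-11 cells treated for 6 h with compound at 6.0 µM, then lysed in NP-40 buffer containing orthovanadate and protease inhibitors. Phospho-FGFR3 detected by western blot with anti-phospho-Y724 antibody, using β-actin or α-tubulin as loading control. Result expressed as % inhibition of FGFR3 phosphorylation by densitometry.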

The subject of data set [2] is KMS-11. Put plainly: Antiproliferative activity against human KMS-11 cells assessed as reduction in cell viability incubated for 48 hrs by propidium iodide staining-based flow cytometric analysis. The data set is classed as functional. Particulars: KMS-11, 48 h. An outline of the steps: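 KMS-11 cells (maintained in RPMI1640 with 10% heat-inactivated FBS and 2.0 mM glutamine) exposed to increasing concentrations of compound for 48 h. Viable PI-negative cells counted by flow cytometry using the analyzer's absolute counting function. IC50 is the concentration giving 50% inhibition of proliferation, taken as the mean of at least 2 experiments run in triplicate.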
Background: A flow cytometer gives signals particle by particle.

The target of data set [3] is Estrogen receptor beta (Homo sapiens) (UniProt Q92731). Put plainly: Displacement of [3H]estradiol from human full length recombinant ERbeta expressed in baculovirus-infected Sf9 cells at 50 uM incubated for 120 mins by radiometric scintillation counting analysis. An outline of the steps: (§1)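 Radioligand competition binding to human ERα or ERβ, run as an outsourced panel assay. Readout is % inhibition of specific [3H]estradiol binding at 5.0 and 50 µM compound. Run in duplicate, and the mean of the duplicates is reported.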
Estrogen receptor beta (Homo sapiens), sequence (Q92731 whole entry): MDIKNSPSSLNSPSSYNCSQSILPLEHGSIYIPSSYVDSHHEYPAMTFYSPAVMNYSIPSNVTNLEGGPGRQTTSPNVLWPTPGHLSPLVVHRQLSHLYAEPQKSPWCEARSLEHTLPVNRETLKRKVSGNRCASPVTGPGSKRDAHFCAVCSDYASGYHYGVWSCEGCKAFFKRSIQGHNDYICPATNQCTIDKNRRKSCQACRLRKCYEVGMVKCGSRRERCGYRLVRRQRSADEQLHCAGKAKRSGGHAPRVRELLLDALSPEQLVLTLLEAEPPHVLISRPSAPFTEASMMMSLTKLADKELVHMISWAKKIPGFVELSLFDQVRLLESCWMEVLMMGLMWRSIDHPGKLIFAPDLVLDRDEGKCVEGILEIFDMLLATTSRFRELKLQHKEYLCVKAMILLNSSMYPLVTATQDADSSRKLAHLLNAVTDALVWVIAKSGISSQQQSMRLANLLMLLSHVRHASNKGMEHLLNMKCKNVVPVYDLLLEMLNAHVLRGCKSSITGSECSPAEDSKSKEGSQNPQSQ

The nature of data set [4]: Total plasma concentration in NOD-SCID mouse at 7.5 mg/kg, ip measured after 90 mins by HPLC/MS/MS analysis. The data set is classed as ADME, organism-based. The method, boiled down: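 A single 7.5 mg/kg i.p. dose given to eight-week-old NOD/SCID mice (n = 4). Blood collected at 90 min. Plasma treated with acetonitrile containing internal standard (1:2) to precipitate protein, centrifuged, and the supernatant analyzed by C18 gradient HPLC-MS/MS in ESI-negative MRM mode. Calibration in spiked blank plasma, linear over 1–1000 nM, LOQ 1 nM. Values are mean ± SEM.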

For data set [5], the target named is T1, Estrogen receptor (Homo sapiens) (UniProt P03372).
T1 sequence (whole entry): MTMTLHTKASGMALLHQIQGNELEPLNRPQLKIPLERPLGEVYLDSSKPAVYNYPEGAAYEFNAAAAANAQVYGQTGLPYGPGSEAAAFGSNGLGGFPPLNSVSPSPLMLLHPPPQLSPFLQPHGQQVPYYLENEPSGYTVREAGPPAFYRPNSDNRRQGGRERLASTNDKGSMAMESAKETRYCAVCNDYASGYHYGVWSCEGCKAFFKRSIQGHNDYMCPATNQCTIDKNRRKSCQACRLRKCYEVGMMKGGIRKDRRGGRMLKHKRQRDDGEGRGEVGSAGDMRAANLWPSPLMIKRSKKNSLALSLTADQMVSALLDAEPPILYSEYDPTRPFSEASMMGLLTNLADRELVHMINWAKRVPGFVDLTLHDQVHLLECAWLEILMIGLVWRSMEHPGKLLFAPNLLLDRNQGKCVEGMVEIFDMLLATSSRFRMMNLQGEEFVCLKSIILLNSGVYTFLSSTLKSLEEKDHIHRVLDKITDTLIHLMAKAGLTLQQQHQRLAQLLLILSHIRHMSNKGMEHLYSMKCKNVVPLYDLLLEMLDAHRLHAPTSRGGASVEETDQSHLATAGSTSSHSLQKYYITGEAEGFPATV
Kind of data set: Displacement of [3H]estradiol from human full length recombinant ERalpha expressed in baculovirus-infected Sf9 cells at 5 uM incubated for 120 mins by radiometric scintillation counting analysis. The method, boiled down: as §1
For orientation: Displacement assays read how much labelled ligand stays bound in the presence of the test substance.

Data set [6] addresses Estrogen receptor beta (Homo sapiens) (UniProt Q92731). Put plainly: Displacement of [3H]estradiol from human full length recombinant ERbeta expressed in baculovirus-infected Sf9 cells at 5 uM incubated for 120 mins by radiometric scintillation counting analysis. The method, boiled down: as §1
Data set [7] concerns the target T1, Estrogen receptor (Homo sapiens). Kind of data set: Displacement of [3H]estradiol from human full length recombinant ERalpha expressed in baculovirus-infected Sf9 cells at 50 uM incubated for 120 mins by radiometric scintillation counting analysis. An outline of the steps: as §1
Data set [8] has as its system KMS-11. Kind of data set: Antitumor activity against human KMS-11 cells xenografted in NOD-SCID mouse assessed as tumor growth inhibition at 7.5 mg/kg, ip administered every other day measured at day 17 post-tumor implantation by caliper analysis. In kind it is functional, organism-based. The method, boiled down:
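Female NOD/SCID mice, six to eight weeks old, injected s.c. with 5 × 10^6 KMS-11 cells in PBS. Once tumors were palpable (10 days), mice were randomized and given 7.5 mg/kg i.p. every other day, with DMSO as vehicle control; n = 5 per group. Tumor volume from caliper measurements, V = (D × d²)/2. Tumors excised and weighed at day 17.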
Background: Xenograft models place foreign cells or tissue in a host animal.

The source made the active and inactive calls. The rule behind the calls is not given here.

Consider `C[C@]12CC[C@H]3[C@@H](CC=C4C[C@@H](O)CC[C@@]43C)[C@@H]1CC[C@@H]2[C@@H](O)CC(=O)O`, for which the inhibition (commonly the share of the control response that was lost under treatment) in data set [1] is 41%. Regarding `C[C@]12CC[C@H]3[C@@H](CC=C4C[C@@H](O[C@@H]5O[C@H](CO)[C@@H](O)[C@H](O)[C@H]5O)CC[C@@]43C)[C@@H]1CC[C@@H]2[C@@H](O)CC(O)(C(F)(F)F)C(F)(F)F`, the IC50 (commonly the concentration that gives 50% inhibition) in data set [2] is 4 µM. The inhibition in data set [1] worked out at 100%. For the molecule `C[C@]12CC[C@H]3[C@@H](CC=C4C[C@@H](O)CC[C@@]43C)[C@@H]1CC[C@@H]2[C@@H](O)CC(N)=O`, the inhibition in data set [1] stood at 17%. On the same count and under the same terms, as for `C[C@]12CC[C@H]3[C@@H](CC=C4CC(=O)CC[C@@]43C)[C@@H]1CC[C@@H]2[C@H](O)CC(O)(C(F)(F)F)C(F)(F)F`, the figure is 69%.

Take `C[C@]12CC[C@H]3[C@@H](CC=C4C[C@@H](O)CC[C@@]43C)[C@@H]1CC[C@@H]2[C@H](O)CC(N)=O`: in data set [1], the inhibition was determined as 44%. Consider `C[C@]12CC[C@H]3[C@@H](CC=C4C[C@@H](O)CC[C@@]43C)[C@@H]1CC[C@@H]2C(O)CC(O)c1ccccc1` (stereo in doubt; 11a), for which the inhibition in data set [1] was determined as 49%. In the case of `C[C@]12CC[C@H]3[C@@H](CC=C4C/C(=N/O)CC[C@@]43C)[C@@H]1CC[C@@H]2[C@H](O)CC(O)(C(F)(F)F)C(F)(F)F`, the inhibition in data set [1] was determined as 58%. For the molecule `C[C@]12CC[C@H]3[C@@H](CC=C4C[C@@H](O)CC[C@@]43C)[C@@H]1CC[C@@H]2[C@@H](O)CC(O)(C(F)(F)F)C(F)(F)F`, the inhibition stood at 91.9% in data set [3]; 81% in data set [1]; 60.8% in data set [5]; 74.9% in data set [6]; 83.3% in data set [7]. The IC50 in data set [2] amounted to 3.4 µM. In data set [4], this molecule yielded a concentration at 1.5 h of 360 nM. The result in data set [8] was Active. On to `C[C@]12CC[C@H]3[C@@H](CC=C4CC(=NO)CC[C@@]43C)[C@@H]1CC[C@@H]2[C@@H](O)CC(O)(C(F)(F)F)C(F)(F)F`, for which the inhibition in data set [1] amounted to 51%. On the same count and under the same terms, as for `C[C@]12CC[C@H]3[C@@H](CC=C4C[C@@H](O)CC[C@@]43C)[C@@H]1CC[C@@H]2[C@H](O)CC(=O)O`, the figure is 80%.

For `C[C@]12CC[C@H]3[C@@H](CC=C4CC(=O)CC[C@@]43C)[C@@H]1CC[C@@H]2[C@@H](O)CC(O)(C(F)(F)F)C(F)(F)F`, in data set [2], the half-inhibitory concentration (IC50) worked out at 3.4 µM. Moreover, the inhibition in data set [1] worked out at 91%. As to `C[C@]12CC[C@H]3[C@@H](CC=C4C[C@@H](O)CC[C@@]43C)[C@@H]1CC[C@@H]2C(O)CC(O)c1ccccn1` (stereo in doubt; 14a), the inhibition in data set [1] was 26%.

As for `C[C@]12CC[C@H](O)C[C@@H]1CC[C@@H]1[C@@H]2CC[C@]2(C)[C@@H]([C@H](O)CC(O)(C(F)(F)F)C(F)(F)F)CC[C@@H]12`, the inhibition result in data set [1] is “inactive”.

With `C[C@]12CC[C@H]3[C@@H](CC=C4C[C@@H](O)CC[C@@]43C)[C@@H]1CC[C@@H]2[C@@H](O)CCO`, the inhibition in data set [1] was 57%. The same measure, in the same setting: as for `C[C@]12CC[C@H]3[C@@H](CC=C4C[C@@H](O)CC[C@@]43C)[C@@H]1CC[C@@H]2C(O)CC(O)c1ccccc1` (stereo in doubt; 11b), the figure is 68%; as for `C[C@]12CC[C@H]3[C@@H](CC=C4C[C@@H](O)CC[C@@]43C)[C@@H]1CC[C@@H]2[C@H](O)CCO`, “inactive”. In data set [4], `C[C@]12CC[C@H]3[C@@H](CC=C4C[C@@H](O)CC[C@@]43C)[C@@H]1CC[C@@H]2[C@H](O)CC(O)(C(F)(F)F)C(F)(F)F` yielded a concentration at 1.5 h of 93.1 nM. Further, the inhibition result in data set [1] is “inactive”. As to `C[C@]12CC[C@H]3[C@@H](CC=C4C[C@@H](O)CC[C@@]43C)[C@@H]1CC[C@@H]2C(O)CC(O)c1ccccc1` (stereo in doubt; 11c), the inhibition in data set [1] came to 28%.

On to `C[C@]12CC[C@H]3[C@@H](CC=C4C[C@@H](OCCO)CC[C@@]43C)[C@@H]1CC[C@@H]2[C@@H](O)CC(O)(C(F)(F)F)C(F)(F)F`, for which the inhibition in data set [1] came out at 71%. On the same count and under the same terms, as for `CC(C)(O)C[C@@H](O)[C@H]1CC[C@H]2[C@@H]3CC=C4C[C@@H](O)CC[C@]4(C)[C@H]3CC[C@]12C`, the figure is 32%; as for `CC(C)(O)C[C@H](O)[C@H]1CC[C@H]2[C@@H]3CC=C4C[C@@H](O)CC[C@]4(C)[C@H]3CC[C@]12C`, 46%. `C[C@]12CC[C@H]3[C@@H](CC=C4C[C@@H](OC(=O)CN)CC[C@@]43C)[C@@H]1CC[C@@H]2[C@@H](O)CC(O)(C(F)(F)F)C(F)(F)F`: the half-inhibitory concentration (IC50) in data set [2] was 5.6 µM. Further, the inhibition in data set [1] is 93%. Turning to `C[C@]12CCC(=O)C[C@@H]1CC[C@@H]1[C@@H]2CC[C@]2(C)[C@@H]([C@@H](O)CC(O)(C(F)(F)F)C(F)(F)F)CC[C@@H]12`, the inhibition in data set [1] worked out at 82%. In the case of `C[C@]12CC[C@H]3[C@@H](CC=C4C[C@@H](O[C@@H]5O[C@H](CO)[C@@H](O)[C@H](O)[C@H]5O)CC[C@@]43C)[C@@H]1CC[C@@H]2[C@H](O)CC(O)(C(F)(F)F)C(F)(F)F`, the inhibition result in data set [1] was “inactive”.

Take `C[C@]12CC[C@H]3[C@@H](CC=C4C[C@@H](OCCO)CC[C@@]43C)[C@@H]1CC[C@@H]2[C@H](O)CC(O)(C(F)(F)F)C(F)(F)F`: the IC50 in data set [2] stood at 7.7 µM. Besides, in data set [1], the inhibition was 85%. `C[C@]12CC[C@H]3[C@@H](CC=C4C[C@@H](O)CC[C@@]43C)[C@@H]1CC[C@@H]2C(O)CC(O)c1ccccn1` (stereo in doubt; 14b): in data set [1], the inhibition was 34%. For `C[C@]12CC[C@H]3[C@@H](CC=C4C/C(=N\O)CC[C@@]43C)[C@@H]1CC[C@@H]2[C@H](O)CC(O)(C(F)(F)F)C(F)(F)F`, the inhibition in data set [1] amounted to 80%. On to `C[C@]12CC[C@H](O)C[C@@H]1CC[C@@H]1[C@@H]2CC[C@]2(C)[C@@H]([C@@H](O)CC(O)(C(F)(F)F)C(F)(F)F)CC[C@@H]12`, for which, in data set [2], the IC50 came to 2.9 µM. Moreover, in data set [1], the inhibition stood at 89%.
